According to ChEMBL document CHEMBL3351807, “2-Phenoxychromones and prenylflavonoids from Epimedium koreanum and their inhibitory effects on LPS-induced nitric oxide and interleukin-1β production” (J Nat Prod, 2014):

Columns and labels:
Format in all cases: functional, cell-based
RAW264.7 [1] = test: Inhibition of LPS-induced NO production in mouse RAW264.7 cells after 24 hrs by Griess reagent based assay; conditions: RAW264.7, 24 h
Summary of the method: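 RAW 264.7 cells seeded at 2 × 10^6 cells/mL, stimulated with 1 μg/mL LPS with or without compound, 37 °C for 24 h. Supernatant nitrite measured as NO indicator: Griess reagent, room temperature 10 min, absorbance 550 nm against sodium nitrite standard curve. Viability of remaining cells by colorimetric cell counting kit. IC50 as mean of triplicate experiments.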

RAW264.7 [2] = test: Inhibition of LPS-induced IL-1beta production in mouse RAW264.7 cells after 24 hrs by ELISA; conditions: RAW264.7, 24 h
Summary of the method: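 RAW 264.7 cells at 2 × 10^6 cells/mL stimulated with 1 μg/mL LPS in presence or absence of compound, 37 °C, 24 h. IL-1β in culture medium quantified by commercial ELISA kit. Remaining-cell viability checked by colorimetric cell counting kit. IC50 as mean of triplicate experiments.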

RAW264.7 [3] = test: Inhibition of LPS-induced IL-1beta gene expression in mouse RAW264.7 cells at 12.5 to 50 uM after 24 hrs by RT-PCR method
Summary of the method: (§1)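 Total RNA isolated with TRIZOL; single-stranded cDNA made from 2 μg total RNA, then PCR for iNOS or IL-1β transcripts. Products run on 1% agarose gels, stained with 5 μg/mL ethidium bromide. Cells LPS-stimulated, compound tested across doses.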

RAW264.7 [4] = test: Inhibition of LPS-induced iNOS gene expression in mouse RAW264.7 cells at 12.5 to 50 uM after 24 hrs by RT-PCR method; summary of the method: as §1

SMILES	IC50 (RAW264.7 [1])	IC50 (RAW264.7 [2])	inhibition (RAW264.7 [3])	inhibition (RAW264.7 [4])
COc1cc([C@H]2OC[C@H]3[C@@H]2CO[C@H]3c2ccc(O)c(OC)c2)ccc1O [PINORESINOL]	39.5 µM	> 50 µM	–	–
COc1ccc2c(c1)c(CC(=O)O)c(C)n2C(=O)c1ccc(Cl)cc1 [INDOMETHACIN]	15.8 µM	18.7 µM	–	–
C=CCc1ccc(O)c(-c2cc(CC=C)ccc2O)c1 [MAGNOLOL]	35.4 µM	38.9 µM	–	–
COc1c(O)cc(-c2cc(=O)c3c(O)cc(O)c(CC=C(C)C)c3o2)cc1CC=C(C)C	16.8 µM	8.8 µM	Dose-dependent effect	Dose-dependent effect
CC(=O)/C=C/[C@@]1(O)C(C)=CC(=O)CC1(C)C	38.5 µM	> 50 µM	–	–
COc1ccc(Oc2cc(=O)c3cc(O)c(CC=C(C)C)c(O)c3o2)cc1	27.5 µM	28.9 µM	–	–
COc1cn2c(=O)ccc(O)c2cn1	> 50 µM	> 50 µM	–	–
COc1cc2c(cc1OC)-c1c(cc(OC)c(OC)c1OC)CC2	> 50 µM	> 50 µM	–	–
CC(C)=CCc1c(O)cc(O)c2c(=O)cc(-c3cc(O)c4c(c3)C=CC(C)(C)O4)oc12	> 50 µM	> 50 µM	–	–
CC1(C)C[C@H](O)C[C@@]2(C)OC(=O)C=C12 [LOLIOLIDE]	> 50 µM	> 50 µM	–	–
CC1(C)C=Cc2c(cc(O)c3c(=O)cc(Oc4ccc(O)cc4)oc23)O1	> 50 µM	> 50 µM	–	–
CC1(C)C[C@@H](O)C[C@@]2(C)OC(=O)C=C12 [(+)-EPILOLIOLIDE]	> 50 µM	> 50 µM	–	–
N=C(N)NN [PIMAGEDINE]	21.4 µM	–	–	–
COc1cc([C@@H]2OC[C@@H]3[C@H]2CO[C@H]3c2cc(OC)c(O)c(OC)c2)cc(OC)c1O	45.6 µM	> 50 µM	–	–
COc1cc(C[C@@]2(O)CO[C@H](c3ccc(O)c(OC)c3)[C@H]2COC(C)=O)ccc1O	> 50 µM	> 50 µM	–	–
CC(C)=CCc1cc(-c2cc(=O)c3c(O)cc(O)c(CC=C(C)C)c3o2)ccc1O	19.7 µM	8.6 µM	Dose-dependent effect	Dose-dependent effect
COc1cc2ccc3cc(OC)c(OC)c(OC)c3c2cc1OC	49.3 µM	> 50 µM	–	–
